Assay [1] deals with Staphylococcus aureus. As to the kind of experiment: Antibacterial activity against methicillin-resistant Staphylococcus aureus at 37 degC after 24 hrs by agar well diffusion assay. It is filed as functional. A digest of the protocol: (§1)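 Bacteria kept on Nutrient Agar slants at 4 °C and subcultured before use. Suspensions of 10^8 CFU/mL were swabbed onto Nutrient Agar and the plates dried 40 min at 35 °C. Compounds were dissolved in DMSO starting at 2.5 mg/ml, serially diluted two-fold, and loaded into 6 mm wells. Plates were pre-incubated 2 h at 25 °C, then 24 h at 37 °C. Inhibition zones were read and the MIC taken as the lowest inhibiting concentration. Duplicates were run.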
(In general: A growth-free zone around the sample is the usual read-out of agar diffusion tests.)

In assay [2] the test system is Staphylococcus aureus. As to the kind of experiment: Antibacterial activity against Staphylococcus aureus at 30 ug/disc at 37 degC after 24 hrs by agar well diffusion assay. It is filed as functional. Particulars: read-out: DIZ. An outline of the steps:
(§2)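 Positive-control antibiotic disc on Nutrient Agar swabbed with 10^8 CFU/mL bacteria. Plates pre-incubated 2 h at 25 °C, then 24 h at 37 °C. Inhibition zone diameter measured in mm. Duplicate.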

For assay [3], the system named is Escherichia coli. As to the kind of experiment: Antibacterial activity against Escherichia coli at 30 ug/disc at 37 degC after 24 hrs by agar well diffusion assay. It is filed as functional. Particulars: read-out: DIZ. An outline of the steps: as §2
The subject of assay [4] is Candida tropicalis. As to the kind of experiment: Antifungal activity against Candida tropicalis at 100 U/disc at 25 degC after 48 hrs by agar well diffusion assay. The assay is classed as functional, organism-based. An outline of the steps: (§3)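 Yeasts kept on Sabouraud Dextrose Agar slants at 4 °C and subcultured before use. Suspensions of 10^7 CFU/mL were swabbed onto Sabouraud Dextrose Agar and the plates dried 40 min at 35 °C. The nystatin positive-control disc carried 100 U. Plates were pre-incubated 2 h at 25 °C, then incubated 48 h at 25 °C. The growth-inhibition zone diameter was measured in mm, in duplicate.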

Assay [5] relates to Candida parapsilosis. As to the kind of experiment: Antifungal activity against Candida parapsilosis at 100 U/disc at 25 degC after 48 hrs by agar well diffusion assay. It is filed as functional, organism-based. A digest of the protocol:
as §3

Assay [6] concerns Nakaseomyces glabratus. As to the kind of experiment: Antifungal activity against Candida glabrata at 100 U/disc at 25 degC after 48 hrs by agar well diffusion assay. It is filed as functional, organism-based. A digest of the protocol:
as §3

Assay [7] relates to Pseudomonas aeruginosa. As to the kind of experiment: Antibacterial activity against Pseudomonas aeruginosa at 37 degC after 24 hrs by agar well diffusion assay. The assay is classed as functional, organism-based. A digest of the protocol: (§4)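 Compounds dissolved in DMSO at 2.5 mg/ml initial concentration, then serially diluted two-fold in DMSO. Nutrient Agar plates were swabbed with 10^8 CFU/mL bacteria and dried about 40 min at 35 °C. Solution was placed in 6 mm wells, then 2 h pre-incubation at 25 °C and 24 h at 37 °C. MIC is the lowest concentration giving a growth-inhibition zone around the well. Duplicate.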

In assay [8] the test system is Escherichia coli. As to the kind of experiment: Antibacterial activity against Escherichia coli at 37 degC after 24 hrs by agar well diffusion assay. It is filed as functional, organism-based. An outline of the steps:
as §4

For assay [9], the system named is Enterococcus. As to the kind of experiment: Antibacterial activity against vancomycin-resistant Enterococcus species at 37 degC after 24 hrs by agar well diffusion assay. It is filed as functional, organism-based. A digest of the protocol: as §1
Assay [10] deals with Staphylococcus aureus. As to the kind of experiment: Antibacterial activity against Staphylococcus aureus at 37 degC after 24 hrs by agar well diffusion assay. The assay is classed as functional. A digest of the protocol: as §4
The test system of assay [11] is Nakaseomyces glabratus. As to the kind of experiment: Antifungal activity against Candida glabrata at 25 degC after 48 hrs by agar well diffusion assay. It is filed as functional. An outline of the steps:
(§5)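 Yeast suspensions of 10^7 CFU/mL were swabbed onto Sabouraud Dextrose Agar and dried about 40 min at 35 °C. Compounds were dissolved in DMSO (2.5 mg/ml initial) and diluted two-fold in DMSO, then loaded into 6 mm wells. Plates: 2 h pre-incubation at 25 °C, then 48 h at 25 °C. MIC read as the lowest concentration inhibiting growth around the well, in duplicate. The C. albicans clinical isolate came from a hospitalized patient at Eskisehir Osmangazi University hospital; the standard strain came from a culture collection.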

For assay [12], the system named is Candida albicans. As to the kind of experiment: Antifungal activity against Candida albicans ESOGU at 25 degC after 48 hrs by agar well diffusion assay. It is filed as functional. An outline of the steps:
as §5

Assay [13] deals with Candida albicans. As to the kind of experiment: Antifungal activity against Candida albicans at 25 degC after 48 hrs by agar well diffusion assay. The assay is classed as functional. An outline of the steps:
as §5

Assay [14] concerns Candida tropicalis. As to the kind of experiment: Antifungal activity against Candida tropicalis at 25 degC after 48 hrs by agar well diffusion assay. The assay is classed as functional. A digest of the protocol:
as §5

Assay [15] has as its system Candida parapsilosis. As to the kind of experiment: Antifungal activity against Candida parapsilosis at 25 degC after 48 hrs by agar well diffusion assay. It is filed as functional. An outline of the steps:
as §5

These results are taken from ChEMBL document CHEMBL3232750, “Synthesis, structure-activity relationships, and in vitro antibacterial and antifungal activity evaluations of novel pyrazole carboxylic and dicarboxylic acid derivatives” (2014).

Values after ≈ are worked out from the molar mass of the structure shown. Active and inactive are the calls of the source.

On to `CO/N=C(\C(=O)N[C@@H]1C(=O)N2C(C(=O)O)=C(COC(C)=O)CS[C@H]12)c1csc(N)n1` [CEFOTAXIME], for which the result in assay [1] was inactive. Besides, the zone of inhibition at 30 µg/disc was found to be 35 mm in [2] and 45 mm in [3].

Consider NYSTATIN, for which the values for the inhibition zone (IZ) in assay [4], in assay [5] and in assay [6] were 19 mm, 19 mm and 24 mm, respectively.

`Cc1cccc(NC(=O)c2nn(-c3cccc([N+](=O)[O-])c3)c(-c3ccccc3)c2C(=O)Nc2cccc(C)c2)c1`: the result in assay [7], in assay [8], in assay [9], in assay [10], in [1] and in assay [11] was inactive. Also, the outcome in [12], in assay [13], in [14] and in [15] was inactive.

The MIC is the smallest concentration in the dilution series that meets the test's criterion for growth inhibition. Low readings indicate greater potency, high ones weaker potency. Regarding `O=c1[nH][nH]c(=O)c2c(-c3ccccc3)n(-c3cccc([N+](=O)[O-])c3)nc12`, the outcome in [7], in assay [8], in [9], in assay [10], in assay [1] and in assay [11] was inactive. Also, the outcome in assay [12], in assay [14] and in assay [15] was inactive. Besides, in assay [13], the MIC stood at 50 µg/mL (≈ 143 µM).

In the case of `CCNC(=S)NC(=O)c1nn(-c2cccc([N+](=O)[O-])c2)c(-c2ccccc2)c1C(=O)NC(=S)NCC`, the outcome in assay [7], in assay [8], in assay [9], in [10], in assay [1] and in assay [11] was inactive. The outcome in [14] and in assay [15] was inactive. Moreover, the MIC in assay [12] and in [13] was 25 µg/mL (≈ 47.6 µM) in each case.

Consider `O=C(Nc1cccc(C(F)(F)F)c1)c1nn(-c2cccc([N+](=O)[O-])c2)c(-c2ccccc2)c1C(=O)Nc1cccc(C(F)(F)F)c1`, for which the outcome in assay [7], in assay [8], in assay [9], in assay [10], in assay [1] and in assay [11] was inactive. Also, the result in assay [12], in assay [14] and in assay [15] was inactive. This molecule came in with an MIC in [13] of 50 µg/mL (≈ 78.2 µM).

With `O=C(Nc1ccc([N+](=O)[O-])cc1)c1nn(-c2cccc([N+](=O)[O-])c2)c(-c2ccccc2)c1C(=O)Nc1ccc([N+](=O)[O-])cc1`, the result in assay [7], in assay [8], in [9], in [10], in [1] and in assay [11] was inactive. Also, the MIC in [12] worked out at 25 µg/mL (≈ 42.1 µM); in [13], 25 µg/mL (≈ 42.1 µM); in [14], 50 µg/mL (≈ 84.2 µM); in [15] (Lodderomyces parapsilosis), 25 µg/mL (≈ 42.1 µM).

As for `O=C(Nc1cccc(F)c1)c1nn(-c2cccc([N+](=O)[O-])c2)c(-c2ccccc2)c1C(=O)Nc1cccc(F)c1`, the outcome in assay [7], in assay [8], in [9], in assay [10], in assay [1] and in assay [11] was inactive. The result in assay [12], in assay [14] and in assay [15] was inactive. The molecule also showed an MIC in assay [13] of 50 µg/mL (≈ 92.7 µM).

On to `CCOC(=O)c1c(C(=O)Nc2ccc(F)cc2)nn(-c2cccc([N+](=O)[O-])c2)c1-c1ccccc1`, for which the outcome in [7], in assay [8], in [9], in assay [10], in [1] and in assay [11] was inactive. The result in assay [14] and in [15] was inactive. In addition, the MIC in [12] and in assay [13] was 50 µg/mL (≈ 105 µM) each time.

As to `CCOC(=O)c1c(C(=O)Nc2cccc(C(F)(F)F)c2)nn(-c2cccc([N+](=O)[O-])c2)c1-c1ccccc1`, the outcome in [7], in [8], in assay [9], in assay [10], in assay [1] and in assay [11] was inactive. Besides, the result in [15] was inactive. The MIC came out at 50 µg/mL (≈ 95.3 µM) in assay [12], 25 µg/mL (≈ 47.7 µM) in assay [13] and 50 µg/mL (≈ 95.3 µM) in assay [14].
